Consider nine compounds from ChEMBL document CHEMBL1137438, “Small conformationally restricted piperidine N-arylsulfonamides as orally active gamma-secretase inhibitors” (Bioorg Med Chem Lett, 2007).

The nature of data set [1]: AUC in rat at 10 mg/kg, po after 0 to 6 hrs. The class given is ADME, organism-based. Further details: time < 6 hr, dose 10 mg/kg, route oral. The conditions noted are these: plasma.
Data set [2] deals with Mus musculus. Kind of data set: Plasma A-beta-40 level in Tg CRND8 mouse at 30 mg/kg, sc after 3 hrs. The class given is functional. The conditions noted are these: route subcutaneous. Summed up: (§1)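 Tg CRND8 transgenic mice, acute single dose of 30 mpk, oral or sub-cutaneous. Plasma Aβ40 measured 3 h after dosing and expressed as % reduction.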
The test system of data set [3] is Mus musculus. In words: Plasma A-beta-40 level in Tg CRND8 mouse at 30 mg/kg, po after 3 hrs. The format is functional. Summed up:
as §1

In data set [1], `CC[C@@H]1CCC[C@H](C2(OC(=O)N3CC4CCC(C3)N4CCO)CC2)N1S(=O)(=O)c1ccc(F)cc1` (mixture of isomers) gave an AUC at 6 h of 1780 ng·h/mL.
In the case of `CC[C@@H]1CCC[C@H](C2(OC(=O)N3CC4CCC(C3)N4CCO)CC2)N1S(=O)(=O)c1ccc(F)c(F)c1` (mixture of isomers), the exposure (AUC) at 6 h in data set [1] was found to be 1330 ng·h/mL.
Compound `CC[C@@H]1CCC[C@H](C2(OC(=O)N3CC4CCC(C3)N4CCO)CC2)N1S(=O)(=O)c1ccc(Cl)cc1` (mixture of isomers) came in with an AUC at 6 h in data set [1] of 939 ng·h/mL. In the data set with Mus musculus [2], this compound registered an Activity of 85%.
Regarding `CC[C@@H]1CCC[C@H](C2(OC(=O)N3CCN(CCO)[C@@H](C)C3)CC2)N1S(=O)(=O)c1ccc(Cl)cc1` (racemic), the AUC at 6 h in data set [1] was determined as 1870 ng·h/mL.
For `CC[C@@H]1CCC[C@H](C2(OC(=O)N3CCN(C(C)(C)CO)CC3)CC2)N1S(=O)(=O)c1ccc(Cl)cc1` (racemic), the exposure (AUC) at 6 h in data set [1] is 892 ng·h/mL. Besides, the Activity in the data set on Mus musculus [3] is given as 96%; with Mus musculus [2], 91%.
`CC[C@@H]1CCC[C@H](C2(OC(=O)N3CCN(C(C)(C)CO)CC3)CC2)N1S(=O)(=O)c1ccc(F)cc1` (racemic) displayed an area under the curve (AUC) at 6 h in data set [1] of 405 ng·h/mL. This compound had an Activity in the data set on Mus musculus [2] of 59%.
As for `CC[C@@H]1CCC[C@H](C2(OC(=O)N3CCN(CCO)C[C@@H]3C)CC2)N1S(=O)(=O)c1ccc(Cl)cc1` (racemic), the exposure (AUC) at 6 h in data set [1] worked out at 3410 ng·h/mL.
The same measure, in the same setting: with `CC[C@@H]1CCC[C@H](C2(OC(=O)N3CCC(CCO)(OC)CC3)CC2)N1S(=O)(=O)c1ccc(Cl)cc1` (racemic) the figure was 81 ng·h/mL.
In data set [1], `CC[C@@H]1CCC[C@H](C2(OC(=O)N3CCC(N4CCCCC4)CC3)CC2)N1S(=O)(=O)c1cc(F)cc(F)c1` (racemic) registered an area under the curve (AUC) at 6 h of 296 ng·h/mL.
